By IC50 is commonly meant the concentration needed to halve the response being measured.

Assay [1] has as its system Trypanosoma cruzi. As to the kind of experiment: Growth inhibition of Trypanosoma cruzi Tulahuen epimastigotes assessed as drug level causing decrease in growth constant. Format: functional, organism-based. Put shortly: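 Tulahuen epimastigotes were seeded at 3 × 10^6/mL in Diamond's medium with 4 µM hemin, 5% FBS and penicillin/streptomycin at 28 °C. Drugs were added in DMSO (1% final) at several concentrations, in triplicate. Growth was followed daily for 10 days by nephelometry and fitted to first-order kinetics to give the growth constant k. ICk50 is the concentration lowering k by 50%.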

Assay [2] relates to Trypanosoma cruzi. Put plainly: Effect on oxygen uptake per mg of protein in Trypanosoma cruzi Tulahuen epimastigotes relative to control. It is filed as functional. Details: concentration or dose not given beside the values. The procedure, abridged:
(§1)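 Tulahuen epimastigotes were harvested on day 4 or 5 (500g, 10 min), washed and resuspended in 0.05 M sodium phosphate buffer pH 7.4 (0.107 M NaCl, 0.05 M KH2PO4). Respiration was measured polarographically with a Clark electrode as nanoatoms-gram O/min/mg protein, as % of control. Redox cycling was measured with 20 mM KCN, as % of KCN control. Values are means of three experiments.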

The test system of assay [3] is Trypanosoma cruzi. As to the kind of experiment: Effect on oxygen redox cycling in Trypanosoma cruzi Tulahuen assessed as oxygen consumption per mg of protein relative to control. It is filed as functional. Details: concentration or dose not given beside the values. Put shortly: as §1
Assay [4] has as its system Trypanosoma cruzi. As to the kind of experiment: Antitrypanosomal activity against Trypanosoma cruzi MF assessed as trypomastigote viability at 0.19 uM by MTT assay relative to control. In general terms: Tetrazolium assays rely on reduction of a dye to a coloured formazan, in cell work by metabolically active cells.
Assay [5] concerns Trypanosoma cruzi. Put plainly: Antitrypanosomal activity against Trypanosoma cruzi MF assessed as trypomastigote viability at 38.1 uM by MTT assay relative to control.
Assay [6] relates to Trypanosoma cruzi. As to the kind of experiment: Antitrypanosomal activity against Trypanosoma cruzi MF assessed as trypomastigote viability at 24.5 uM by MTT assay relative to control.
Assay [7] relates to Trypanosoma cruzi. Put plainly: Antitrypanosomal activity against Trypanosoma cruzi MF assessed as trypomastigote viability at 22.2 uM by MTT assay relative to control.
Assay [8] relates to Trypanosoma cruzi. As to the kind of experiment: Antitrypanosomal activity against Trypanosoma cruzi MF assessed as trypomastigote viability at 20.1 uM by MTT assay relative to control.
Assay [9] concerns Trypanosoma cruzi. As to the kind of experiment: Antitrypanosomal activity against Trypanosoma cruzi MF assessed as trypomastigote viability at 31.3 uM by MTT assay relative to control.
Assay [10] has as its system Trypanosoma cruzi. Put plainly: Antitrypanosomal activity against Trypanosoma cruzi MF assessed as trypomastigote viability at >100 uM by MTT assay relative to control.
Assay [11] relates to Trypanosoma cruzi. Put plainly: Antitrypanosomal activity against Trypanosoma cruzi MF assessed as trypomastigote viability at 1.93 uM by MTT assay relative to control.
Assay [12] has as its system Trypanosoma cruzi. As to the kind of experiment: Antitrypanosomal activity against Trypanosoma cruzi MF assessed as viability at 3.75 uM by MTT assay relative to control.
In assay [13] the test system is Trypanosoma cruzi. Put plainly: Antitrypanosomal activity against Trypanosoma cruzi MF assessed as trypomastigote viability at 24.7 uM by MTT assay relative to control.

For the compound `CC1CC(c2ccccc2)C2=C(O1)C(=O)c1ccccc1C2=O` (stereo not given), in the assay with Trypanosoma cruzi [1], the IC50 is 26.2 µM. Besides, the Activity in the assay on Trypanosoma cruzi [2] is given as 95.4%; with Trypanosoma cruzi [3] it was 96%.
Regarding `CC1(C)CC(O)C2=C(O1)C(=O)c1ncccc1C2=O` (stereo not given), the IC50 with Trypanosoma cruzi [1] was determined as 0.19 µM. The Activity is on record as 33.2% in the assay on Trypanosoma cruzi [2], 55% in the assay with Trypanosoma cruzi [3] and 8.8% with Trypanosoma cruzi [4].
As to `COc1cccc2c1C(=O)C1=C(C=CC(C)(C)O1)C2=O`, the IC50 in the assay on Trypanosoma cruzi [1] is 38.1 µM. Besides, the Activity stood at 100.2% in the assay with Trypanosoma cruzi [2], 100% in the assay with Trypanosoma cruzi [3] and 26.7% with Trypanosoma cruzi [5].
As for `CC1CCC2=C(O1)C(=O)c1ccccc1C2=O` (stereo not given), the IC50 in the assay on Trypanosoma cruzi [1] came to 24.5 µM. In addition, the Activity in the assay with Trypanosoma cruzi [2] is listed as 138.8%; with Trypanosoma cruzi [3], 173%; in the assay with Trypanosoma cruzi [6], 15.6%.
On to `CC(=O)CC1CCC2=C(O1)C(=O)c1ccccc1C2=O` (stereo not given), for which the 50% inhibitory concentration (IC50) in the assay with Trypanosoma cruzi [1] was 36.3 µM. The Activity in the assay with Trypanosoma cruzi [2] turned out to be 142.5%; in the assay with Trypanosoma cruzi [3], 168%.
In the case of `CC(=O)OC1CC(C)(C)OC2=C1C(=O)c1ccccc1C2=O` (stereo not given), the IC50 in the assay with Trypanosoma cruzi [1] amounted to 22.2 µM. Besides, the Activity with Trypanosoma cruzi [2] was determined as 135.5%; in the assay on Trypanosoma cruzi [3], 168%; in the assay with Trypanosoma cruzi [7] it was 32.9%.
As for `CC1(C)C=CC2=C(O1)C(=O)c1ncccc1C2=O`, the concentration for half-maximal inhibition (IC50) in the assay with Trypanosoma cruzi [1] worked out at 20.1 µM. In addition, the Activity with Trypanosoma cruzi [2] is reported as 243.3%; in the assay with Trypanosoma cruzi [3], 254%; with Trypanosoma cruzi [8], 44.8%.
On to `CC(C)=CCC1=C(O)C(=O)c2ccccc2C1=O` [LAPACHOL], for which the IC50 in the assay with Trypanosoma cruzi [1] stood at 31.3 µM. Further, the Activity was 51.8% in the assay on Trypanosoma cruzi [2], 82% in the assay on Trypanosoma cruzi [3] and 41.7% with Trypanosoma cruzi [9].
On to `CC(C)(O)CCC1=C(O)C(=O)c2ccccc2C1=O`, for which the half-maximal inhibitory concentration (IC50) in the assay with Trypanosoma cruzi [1] is greater than 100 µM. Further, the Activity in the assay on Trypanosoma cruzi [2] is listed as 125%; in the assay on Trypanosoma cruzi [3], 109%; in the assay with Trypanosoma cruzi [10] it was 112.6%.
On to `CC1CCC2=C(O1)c1ccccc1C(=O)C2=O` (stereo not given), for which, in the assay on Trypanosoma cruzi [1], the IC50 stood at 1.93 µM. Also, the values for the Activity with Trypanosoma cruzi [2], with Trypanosoma cruzi [3] and in the assay on Trypanosoma cruzi [11] were 100.6%, 100% and 40.3%, respectively.
For the compound `CC1CS(=O)(=O)CCN1/N=C/c1ccc([N+](=O)[O-])o1` (stereo not given) [NIFURTIMOX], the IC50 in the assay with Trypanosoma cruzi [1] was found to be 9.5 µM. The Activity was 120.4% in the assay on Trypanosoma cruzi [2] and 113% in the assay on Trypanosoma cruzi [3].
On to `CC(=O)CCC1=C(O)C(=O)c2ccccc2C1=O`, for which the half-maximal inhibitory concentration (IC50) in the assay with Trypanosoma cruzi [1] turned out to be 35.2 µM. Also, the values for the Activity in the assay with Trypanosoma cruzi [2] and with Trypanosoma cruzi [3] were 100.6% and 100%, respectively.
On to `O=C(Cn1ccnc1[N+](=O)[O-])NCc1ccccc1` [BENZNIDAZOLE], for which, in the assay with Trypanosoma cruzi [1], the IC50 stood at 20.6 µM. Moreover, the Activity in the assay on Trypanosoma cruzi [2] was determined as 57.8%; in the assay with Trypanosoma cruzi [3] it was 82%.
With `CC1(C)OC2=C(CC1O)C(=O)C(=O)c1ccccc12` (stereo not given), in the assay on Trypanosoma cruzi [1], the IC50 came to 3.75 µM. In addition, the Activity with Trypanosoma cruzi [2] stood at 96.8%; in the assay on Trypanosoma cruzi [3], 100%; with Trypanosoma cruzi [12] it was 30.4%.
For `CC1(C)CCC2=C(O1)c1ccccc1C(=O)C2=O` [LAPACHONE], the IC50 in the assay with Trypanosoma cruzi [1] came out at 24.7 µM. Also, the figures for the Activity with Trypanosoma cruzi [2], with Trypanosoma cruzi [3] and in the assay on Trypanosoma cruzi [13] were 107.5%, 100% and 2.9%, respectively.
